# DNMT1 inh: human DNMT1 methyltransferase inhibitors, primary screen, biochemical, molecular beacon, fluorescence, HinP1I cleavage, uHTS | DNA (cytosine-5)-methyltransferase 1 (Homo sapiens), P26358 | inhibition (reported as % activation of signal), % at 10 µM | 360,000 compounds, 0.83% hits | AID 588458, 2011; in the data active = inhibition above about 50%
# SUMO1-SIM PPI: modulators of SUMO1 protein-protein interactions, primary screen, biochemical, uHTS | 360,000 compounds, 0.33% hits | SUMO1 binding to a labelled peptide, TR-FRET, 1 h | inhibition, % at 20 µM | Small ubiquitin-related modifier 1 (Homo sapiens), P63165
# Target sequence (P63165 whole entry, looked up): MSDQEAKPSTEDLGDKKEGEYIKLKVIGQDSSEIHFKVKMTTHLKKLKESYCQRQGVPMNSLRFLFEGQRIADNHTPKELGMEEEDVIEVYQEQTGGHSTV
# MBD2 inh: inhibitors of MBD2 binding to methylated DNA, primary screen, biochemical, TR-FRET, DNA-binding domain, human; Methyl-CpG-binding domain protein 2 (Homo sapiens), Q9UBB5; MBD2 binding to methylated oligonucleotide; inhibition, % at 4.4 µM; 370,000 compounds, 0.31% hits; AID 686964, 2013; in the data active = inhibition above about 13%
# Target sequence (Q9UBB5 whole entry, looked up, the tested form may be a part): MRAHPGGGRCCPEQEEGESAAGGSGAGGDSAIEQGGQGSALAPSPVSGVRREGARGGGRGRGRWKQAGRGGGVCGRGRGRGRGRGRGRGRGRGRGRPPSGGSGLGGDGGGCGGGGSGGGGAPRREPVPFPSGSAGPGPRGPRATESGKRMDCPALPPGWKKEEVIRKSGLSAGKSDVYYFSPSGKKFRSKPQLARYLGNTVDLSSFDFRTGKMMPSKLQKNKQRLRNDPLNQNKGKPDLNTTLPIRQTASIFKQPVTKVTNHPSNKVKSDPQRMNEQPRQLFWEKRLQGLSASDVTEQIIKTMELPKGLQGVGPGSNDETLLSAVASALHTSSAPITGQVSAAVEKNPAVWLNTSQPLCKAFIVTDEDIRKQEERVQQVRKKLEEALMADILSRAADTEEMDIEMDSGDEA
# NS3 helicase inh: inhibitors of HCV NS3 helicase, primary screen, biochemical, Cy5 molecular beacon fluorescence; Hepatitis C virus NS3 helicase; inhibition, % at 10.9 µM; 290,000 compounds, 0.56% hits; NS3 helicase DNA unwinding;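 active = inhibition above the mean of all tested compounds plus 3 SD, set per campaign, cut at about 35% in these data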;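 note: 0% = DMSO wells and 100% = thioflavine S control wells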
#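 Measured by: Cy5 fluorescence, 0 and 60 min reads / Assay system: NS3 helicase fragment of HCV / Control set: low DMSO, high thioflavine S at 110 µM / Times: 1 h reaction at 25 °C, ATP-initiated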
# UHRF1 binding: UHRF1 methylated DNA binding inhibitors, primary screen, counter-screen for MBD2 inhibitor project, biochemical, TR-FRET, human UHRF1, single concentration; E3 ubiquitin-protein ligase UHRF1 (Homo sapiens), Q96T88; UHRF1 binding to methylated oligo; inhibition, % at 4.4 µM; 370,000 compounds, 0.75% hits; in the data active = inhibition above about 21%;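 note: UHRF1 SRA domain binding a hemimethylated CpG hairpin DNA probe; 0% = median of test compound wells and 100% = reference inhibitor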
# DSG3 Ab inh: inhibitors of pemphigus antibody binding to DSG3, primary screen, biochemical, bead-based, flow cytometry, scFv-GFP; DSG3-coupled beads, scFv-anti-DSG3-GFP binding; hits give low values; 310,000 compounds, 0.48% hits; binding (percent of control), % at 10 µM;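 active = binding more than 3 SD below its plate's average and above zero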;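 note: hits lower antibody fragment binding to DSG3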
# NS3 helicase cf: HCV NS3 helicase inhibitors, retest, confirmation, biochemical, Cy5 molecular beacon fluorescence, triplicate. shares compounds with NS3 helicase inh. NS3 helicase DNA unwinding. inhibition, % at 10.9 µM. 1,600 compounds, 31% hits;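 active = inhibition above the mean of all tested compounds plus 3 SD, cutoff set per campaign, cut at about 36% in these data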
# FID counter trip: compounds displacing fluorescent DNA intercalator, artefact control for HCV NS3 helicase inhibitor project, biochemical, FID fluorescence, triplicate; DNA fluorescent intercalator displacement; 1,600 compounds, 4% hits; AID 1945, 2009; shares compounds with NS3 helicase inh; inhibition, % at 7.9 µM;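 note: 0% = vehicle and 100% = reference compound; higher means more displacement of ethidium bromide from the DNA hairpin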
# DNA FID DR: compounds displacing fluorescent intercalator from DNA, dose response, counter-screen for HCV NS3 helicase inhibitor project, biochemical, fluorescence. shares compounds with NS3 helicase inh. fluorescent intercalator displacement from DNA. IC50, µM. 120 tested, under 10 active; call rule not given here
# Active calls of the source: *; / = not tested or not shown. A selection: hits, their analogues and other compounds. The true share with any hit is near 2.5%. Cut-off read from the data, not from the text of the source, unless noted: active = inhibition above about 37%; inactive = the rest.
SMILES,DNMT1 inh,SUMO1-SIM PPI,MBD2 inh,NS3 helicase inh,UHRF1 binding,DSG3 Ab inh,others
O=C(O)c1ccccc1-c1ccc(C=C2C(=O)N(c3ccccc3)C(=S)N(c3ccccc3)C2=O)o1,28,24,5,42*,13,116,NS3 helicase cf=69*;FID counter trip=9
CCN1C(=O)NC(=O)/C(=C\c2cn(CC(=O)N3CCCCC3)c3ccccc23)C1=O,1,-9,-4,13,-7,94,
C=C1C(=O)OC2CCN3CC=C(COC(=O)C(C)(O)C4(CO4)C1C)C23 (stereo unspecified),-1,-1,9,/,41*,/,
O=[N+]([O-])c1cccc(C2N3CCCN23)c1 (stereo unspecified),0,-8,4,-6,-1,84,
O=C1NC(=O)C(=Cc2ccccc2[N+](=O)[O-])C(=O)N1,-1,-11,-4,/,-8,99,
c1ccc2c(c1)[nH]c1cnccc12,-4,-5,-2,-3,-2,116,
Cc1cccc(N=Cc2c(O)n(-c3ccccc3C)c(=O)[nH]c2=O)c1,-3,-2,3,6,-5,103,
O=C1NC(=O)C(=C/C=C/c2coc3ccc(Br)cc3c2=O)C(=O)N1,/,/,/,48*,/,/,
CCOC(=O)c1c(/N=C/C2C(=O)NC(=S)NC2=O)sc(C)c1C,/,/,/,6,/,/,
Cn1cccc1/C=C1\C(=O)NC(=O)N(Cc2ccccc2)C1=O,5,0,-2,13,-3,89,
Cc1cc(N2CCNC[C@@H]2C)ccc1N1CCN[C@H](C)C1,/,/,-4,/,-1,/,
COc1ccc(CN2C(=O)NC(=O)/C(=C/c3cc(OC)c(OC)c(OC)c3)C2=O)cc1,-2,9,1,4,-5,/,
COc1ccc(CCn2c(O)c(C=NCCN3CCCCC3)c(=O)[nH]c2=O)cc1OC,2,2,1,-2,-2,102,
C=CCN1C(=O)C2(C(C(=O)OCC)=C(N)Oc3ccccc32)C2=C1CCCC2=O (stereo unspecified),1,-2,2,-4,2,100,
Cc1ccc2c(c1)N(C(=O)CCC(=O)N1CCC3(CC1)OCCO3)CC(C)O2 (stereo unspecified),5,3,-3,-2,-3,112,
O=c1c2ccc(Cl)cc2[nH]c(=S)n1-c1cccnc1,1,-4,2,-3,0,105,
FC(F)(F)c1ccc2c(c1)NP(=S)(N1CCOCC1)c1nccn1-2 (stereo unspecified),0,-1,-2,-3,-1,101,
O=C1NC(=O)N(c2ccccc2)C(=O)/C1=C\c1ccc([N+](=O)[O-])o1,/,/,/,34,/,/,
Cc1c2ccncc2c(C)c2c1[nH]c1ccccc12,39,-61,/,42*,/,148,NS3 helicase cf=57*;FID counter trip=83*
CN(C)C1C(=O)C(C(N)=O)=C(O)C2(O)C(=O)C3=C(O)c4c(O)cccc4C(C)(O)C3CC12 (stereo unspecified),19,6,/,42*,/,99,NS3 helicase cf=4;FID counter trip=11
O=C(C[N+]12CCC(CC1)C(CO)C2)c1ccc([N+](=O)[O-])cc1 (stereo unspecified),-1,-24,4,9,29*,103,
Cc1cccc(-n2c(/C=C/c3ccc([N+](=O)[O-])o3)nc3ccccc3c2=O)c1,19,-5,2,61*,4,109,NS3 helicase cf=15;FID counter trip=1
C=CCn1c(O)c(/C(CC)=N/NC(=S)Nc2ccccc2)c(=O)[nH]c1=O,0,5,-1,4,1,98,
O=C1NC(=O)C(=Cc2ccc(-c3ccccc3[N+](=O)[O-])o2)C(=O)N1,2,-16,-5,45*,-3,103,NS3 helicase cf=-22;FID counter trip=20
O=c1[nH]c(=S)n(-c2ccccc2F)c(O)c1C=Nc1ccc(N2CCOCC2)cc1,-2,-9,-5,54*,1,114,NS3 helicase cf=18;FID counter trip=-24
SMILES,DNMT1 inh,SUMO1-SIM PPI,MBD2 inh,NS3 helicase inh,UHRF1 binding,DSG3 Ab inh,others
Cn1cccc1/C=C1/C(=O)NC(=O)N(Cc2ccc(F)cc2)C1=O,0,-8,-1,33,20,93,
O=C1NC(=O)N(c2ccccc2)C(=O)/C1=C\c1ccc([N+](=O)[O-])s1,/,/,-2,41*,5,103,NS3 helicase cf=50*;FID counter trip=11;DNA FID DR=>79
CCN(CC)C(=O)c1ccc2c(c1)C1C(Cl)C(Sc3ccccc3[N+](=O)[O-])CC1C(C(=O)O)N2 (stereo unspecified),64*,65*,/,18,/,87,
O=c1c2ccccc2nc(Cc2ccccc2)n1-c1ccccc1,1,1,0,-4,-1,109,
Cc1ccc(N2C(=O)NC(=O)/C(=C/C=C/c3ccco3)C2=O)cc1,30,6,-3,39*,10,98,NS3 helicase cf=-8;FID counter trip=6
CCC(C)NC(=O)c1c(N)n(CCCOC)c2nc3ccccc3nc12 (stereo unspecified),38,41*,13,3,10,98,
NNC(=O)CN1C(=O)CN=C(c2ccccc2)c2cc(Br)ccc21,1,4,0,54*,1,/,NS3 helicase cf=-14;FID counter trip=-29
O=C1NC(=O)N(Cc2ccccc2)C(=O)/C1=C\c1ccco1,29,6,-4,39*,1,87,NS3 helicase cf=20;FID counter trip=24
CC(=O)N1CCN(c2ccc(N=Cc3c(O)n(-c4ccc(Cl)cc4)c(=O)[nH]c3=O)cc2)CC1,-10,-16,3,43*,1,97,NS3 helicase cf=-11;FID counter trip=-27
CCN(CC)C(=O)c1ccc(N(Cc2ccccc2)S(C)(=O)=O)cc1,-1,0,3,-3,0,120,
CCN1CCN(c2ncnc3ccc(Br)cc23)CC1,2,0,5,6,1,107,
O=c1[nH]c(=S)n(CCC2=CCCCC2)c(O)c1/C=N/N1CCOCC1,-5,1,2,41*,0,106,NS3 helicase cf=-8;FID counter trip=11

# Screening results deposited in PubChem by several laboratories.
